Measurements published in ChEMBL document CHEMBL1143832, “EDP-420, a bicyclolide (bridged bicyclic macrolide), is active against Mycobacterium avium” (Antimicrob Agents Chemother, 2007).
Converted amounts (≈) assume the structure as drawn. The source made the active and inactive calls. The rule behind the calls is not given here.

Legend:
Mycobacterium avium [1] = experiment: Antimicrobial activity against macrolide-resistant Mycobacterium avium radiometric broth […] method; assay type: functional
In short: (§1)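 MAC clinical blood isolates from AIDS patients; 5–10 colonies from 7H11 agar into 7H9 broth, inoculum ~5 × 10^4 CFU/ml by McFarland no. 1. Radiometric (BACTEC) broth […], T100 analysis. Controls: undiluted drug-free, 1:100 and 1:1,000 diluted inoculum, boiled-bacteria vial. Observation ~7 days. MIC range, MIC50 and MIC90 reported (susceptible n = 24; resistant n = 6).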

Mycobacterium avium [2] = experiment: Antimicrobial activity against macrolide-susceptible Mycobacterium avium by radiometric broth […] method; assay type: functional; in short: as §1
[3] = test system: Mycobacterium avium complex sp.; experiment: Antimicrobial activity against clarithromycin resistant-Mycobacterium avium complex 101 infected C57BL/6 beige mouse liver assessed as bacterial load at 100 mg/kg once daily 6 days a week for 4 weeks; assay type: functional
In short: (§2)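 Female beige mice (~20 g) infected intravenously with ~3 × 107 clarithromycin-resistant MAC 101 (from spleen of clarithromycin-treated MAC 101-infected mouse). Treatment started 1 week post-infection, once daily, 6 days/week, 4 weeks. Baseline mice harvested at 1 week; diluent-treated controls in parallel. Liver and spleen homogenized, diluted, plated on 7H10 agar, CFU counted after 10 days at 37°C. Mean CFU/g ± SEM.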

[4] = test system: Mycobacterium avium complex sp.; experiment: Antimicrobial activity against Mycobacterium avium complex 101 infected C57BL/6 beige mouse spleen assessed as bacterial load at 100 mg/kg once daily 6 days a week for 4 weeks; assay type: functional
In short: (§3)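 Female C57BL/6 beige mice, about 20 g, infected intravenously with about 3 × 10^7 MAC 101. Baseline mice harvested at 1 week, when treatment started: once daily, 6 days/week, for 4 weeks, alongside diluent-treated controls. Liver and spleen homogenized, diluted and plated on 7H10 agar, with CFU counted after 10 days at 37°C and expressed per gram. Student's t test.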

[5] = test system: Mycobacterium avium complex sp.; experiment: Antimicrobial activity against clarithromycin resistant-Mycobacterium avium complex 101 infected C57BL/6 beige mouse spleen assessed as bacterial load at 100 mg/kg once daily 6 days a week for 4 weeks; assay type: functional; in short: as §2
[6] = test system: Mycobacterium avium complex sp.; experiment: Antimicrobial activity against Mycobacterium avium complex 101 infected C57BL/6 beige mouse liver assessed as bacterial load at 100 mg/kg once daily 6 days a week for 4 weeks; assay type: functional; in short: as §3
[7] = test system: Mycobacterium avium complex sp.; experiment: Antimicrobial activity against Mycobacterium avium complex 101 infected C57BL/6 beige mouse liver assessed as bacterial load at 40 mg/kg once daily 6 days a week for 4 weeks; assay type: functional; in short: as §3
[8] = test system: Mycobacterium avium complex sp.; experiment: Antimicrobial activity against clarithromycin resistant-Mycobacterium avium complex 101 infected C57BL/6 beige mouse spleen assessed as bacterial load at 40 mg/kg once daily 6 days a week for 4 weeks; assay type: functional; in short: as §2
[9] = test system: Mycobacterium avium complex sp.; experiment: Antimicrobial activity against Mycobacterium avium complex 101 infected C57BL/6 beige mouse spleen assessed as bacterial load at 40 mg/kg once daily 6 days a week for 4 weeks; assay type: functional; in short: as §3
[10] = test system: Mycobacterium avium complex sp.; experiment: Antimicrobial activity against clarithromycin resistant-Mycobacterium avium complex 101 infected C57BL/6 beige mouse liver assessed as bacterial load at 40 mg/kg once daily 6 days a week for 4 weeks; assay type: functional; in short: as §2
[11] = test system: Mycobacterium avium complex sp.; experiment: Antibacterial activity against Mycobacterium avium complex 101 in U937 cells at 0.5 ug/ml after 4 days; conditions: U-937
[12] = Half life in mouse serum at 15 mg/kg, po; assay type: ADME, organism-based; parameters: dose 15 mg/kg, route oral
[13] = test system: Mycobacterium avium complex sp.; experiment: Antimicrobial activity against Mycobacterium avium complex 101 infected C57BL/6 beige mouse spleen assessed as bacterial load after 8 weeks; assay type: functional
[14] = Cmax in mouse serum at 15 mg/kg, po; assay type: ADME, organism-based; parameters: dose 15 mg/kg, route oral
[15] = Tmax in mouse serum at 15 mg/kg, po; assay type: ADME, organism-based; parameters: dose 15 mg/kg, route oral
[16] = test system: Mycobacterium avium complex sp.; experiment: Antimicrobial activity against Mycobacterium avium complex 101 infected C57BL/6 beige mouse spleen assessed as bacterial load after 12 weeks; assay type: functional

SMILES | MIC (Mycobacterium avium [1]) | MIC50 (Mycobacterium avium [2]) | MIC90 (Mycobacterium avium [2]) | CFU [3] | CFU [4] | CFU [5] | CFU [6] | CFU [7] | CFU [8] | CFU [9] | CFU [10] | Activity [11] | half-life [12] | CFU [13] | Cmax [14] | Tmax [15] | CFU [16]
CC[C@H]1OC(=O)[C@H](C)[C@@H](O[C@H]2C[C@@](C)(OC)[C@@H](O)[C@H](C)O2)[C@H](C)[C@@H](O[C@@H]2O[C@H](C)C[C@H](N(C)C)[C@H]2O)[C@](C)(O)C[C@@H](C)CN(C)[C@H](C)[C@@H](O)[C@]1(C)O [AZITHROMYCIN] | > 512 µg/mL | 16 µg/mL (≈ 21.4 µM) | 16 µg/mL (≈ 21.4 µM) | – | – | – | – | – | – | – | – | – | – | – | – | – | –
CC[C@H]1OC(=O)[C@H](C)[C@@H](O[C@H]2C[C@@](C)(OC)[C@@H](O)[C@H](C)O2)[C@H](C)[C@@H](O[C@@H]2O[C@H](C)C[C@H](N(C)C)[C@H]2O)[C@](C)(OC)C[C@@H](C)C(=O)[C@H](C)[C@@H](O)[C@]1(C)O [CLARITHROMYCIN] | > 64 µg/mL | 2 µg/mL (≈ 2.67 µM) | 4 µg/mL (≈ 5.35 µM) | 2.8 10^8/g | 6.6 10^7/g | 8 10^8/g | 2.8 10^7/g | – | – | – | – | – | – | – | – | – | –
O[C@@H](c1cc(C(F)(F)F)nc2c(C(F)(F)F)cccc12)[C@H]1CCCCN1 [MEFLOQUINE] | – | – | – | – | – | – | – | 1.8 10^7/g | 4.6 10^7/g | 4.8 10^7/g | 2.9 10^7/g | – | – | – | – | – | –
CC[C@H]1OC(=O)[C@H](C)C(=O)[C@H](C)[C@@H](O[C@@H]2O[C@H](C)C[C@H](N(C)C)[C@H]2O)[C@@]2(C)C[C@@H](C)/C(=N\C(C)=O)[C@H](C)[C@@H](OC/C(=N\OCc3ccc(-n4cccn4)nc3)CO2)[C@]1(C)O [MODITHROMYCIN] | 32 µg/mL (≈ 38 µM) | 4 µg/mL (≈ 4.76 µM) | 8 µg/mL (≈ 9.51 µM) | 1.7 10^8/g | 1.2 10^7/g | 5.7 10^8/g | 7.1 10^6/g | – | 2.7 10^8/g | – | 2.5 10^8/g | Active | 3.3 h | 2.3 10^5/g | 2500 ng/mL | 1.5 h | 2.5 10^5/g
CC[C@H]1OC(=O)[C@H](C)C(=O)[C@H](C)[C@@H](O[C@@H]2O[C@H](C)C[C@H](N(C)C)[C@H]2O)[C@](C)(OC)C[C@@H](C)C(=O)[C@H](C)[C@H]2N(CCCCn3cnc(-c4cccnc4)c3)C(=O)O[C@]12C [TELITHROMYCIN] | – | 32 µg/mL (≈ 39.4 µM) | > 64 µg/mL | – | – | – | – | – | – | – | – | – | 1.5 h | – | 5500 ng/mL | 1 h | –
